In PubChem BioAssay:
Results filed as inconclusive are left out.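 The calls were made as follows, unless noted: active = RAM network inhibition above 8.4% in each of two replicates, 3 SD over the compound average; inconclusive = above 8.4% inhibition in only one replicate; inactive = 8.4% inhibition or less in each replicate.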

What was measured:
[1] = S. cerevisiae growth inhibition in permissive medium (OD615), pilot counter-assay for S. cerevisiae lifespan shortening project, permissive growth control (AID 705;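 active = growth inhibition above 25% in both replicates, a cutoff set 3 SD above the mean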); settings: OD615, 24 h, at 10 µM, stronger effect = higher value
In short: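 Material: engineered DeaD yeast; Compound: one dose 10 µM, DMSO 0.25% final; Detection: absorbance (optical density) at 615 nm; Buffer or medium: permissive raffinose/galactose medium; Timing: 24 h exposure, 30 °C.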

[2] = S. cerevisiae growth inhibition in restrictive medium, OD615, pilot screen, restrictive growth control, yeast lifespan reduction project (AID 706;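 active = growth inhibition above a set limit, 3 SD over mean compound inhibition, in both replicates, cut at about 43% in these data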;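 also: modified DeaD lifespan yeast strain shifted to restrictive glucose medium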); settings: OD615, 48 h, at 10 µM, stronger effect = higher value
In short: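 Buffer or medium: restrictive glucose medium (CSMM-D); test system: modified S. cerevisiae; doses: single dose of 10 µM compound final, 0.25% DMSO; schedule: 48 h compound exposure at 30 °C; detection: absorbance (optical density) measured at 615 nm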

[3] = doxorubicin toxicity protection in MRP-1 cells – H69AR cells, CellTiter-Glo, duplicate, MRP-1 activator project, pilot screen (AID 807;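 active = viability increase at or above a cutoff of the median across tested compounds plus 3 SD, cut at about 8.5% in these data, passing the limit was not always enough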;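 also: compound pretreatment 18-22 h then 72 h combined with doxorubicin; 0% = doxorubicin alone and 100% = vehicle without doxorubicin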); settings: H69AR viability with doxorubicin, CellTiter-Glo luminescence; at 10 µM; stronger effect = higher value
[4] = viability of HCT116 without oncogenic beta-catenin – human colon tumor cells, pilot screen (AID 823;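 active = cell viability at or below a set limit in both duplicate runs, the limit being the all-compound median minus 4 SD, cut at about 23% in these data, passing the limit was not always enough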;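 also: 0% = wells killed by 20 µM Hyamine and 100% = untreated DMSO cell wells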); settings: HCT116 beta-catenin knockout viability, CellTiter-Glo, 60 h; at 10 µM; stronger effect = lower value
[5] = viability of PTEN-null HCT116 cells – cell-based, HCT116 clonal line, CellTiter-Glo, pilot screen (AID 824;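 active = viability at or below 27.92% in each of two runs, the all-compound median minus 4 SD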;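 also: 0% = 20 µM Hyamine control and 100% = vehicle cell control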); settings: HCT116 PTEN-deleted viability, 60 h, at 10 µM, stronger effect = lower value
[6] = RAM pathway blockade in budding yeast – dse1pr::URA3 reporter, 5-FOA selection, pilot screen (AID 869;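 active = inhibition over a set limit, the all-compound mean plus 3 SD, in both replicate runs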;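 also: 0% = DMSO wells with no growth and 100% = 10 µM 1-NA-PP1 with full growth; RAM network block rescues cells from 5-FOA so hits raise OD615 growth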); settings: S. cerevisiae dse1pr::URA3 5-FOA growth, OD615, 2 d; at 10 µM; stronger effect = higher value; strain carries analog-sensitive mutant Cbk1 kinase
[7] = RAM signaling pathway blockade in yeast – S. cerevisiae, Pdr1DBD-CYC8 efflux-inhibited sensitized strain, primary screen (AID 1298);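 also: 0% = DMSO untreated cells without growth and 100% = 10 µM 1-NA-PP1 full growth; higher means more yeast growth rescued from 5-FOA killing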; settings: S. cerevisiae cbk1-as DSE1-URA3 strain, 5-FOA growth OD615, 2 d; at 50 µM; stronger effect = higher value

CN(C)c1ccc(C2N3CC4(C)CN2CC(C)(C3)C4O)cc1 (stereo unspecified)
inactive: growth inhibition [1] -21.5% | growth inhibition [2] -10.9% | viability increase [3] 0.46% | viability [4] 101% | viability [5] 99% | inhibition [6] 2.33% | RAM network inhibition [7] 2.42%

COc1ccc(C(=O)Nc2ccc(S(=O)(=O)N3CCCCC3C)cc2)c(OC)c1OC (stereo unspecified)
inactive: growth inhibition [1] -3.56% | growth inhibition [2] -3.8% | viability increase [3] -0.18% | viability [4] 91.2% | viability [5] 96.1% | inhibition [6] 0.03% | RAM network inhibition [7] 1.24%

COc1ccc(N(CC(=O)N2CCN(C)CC2)S(=O)(=O)c2ccccc2)cc1OC
inactive: growth inhibition [1] -16.8% | growth inhibition [2] -19.4% | viability increase [3] -1.07% | viability [4] 104% | viability [5] 91.8% | inhibition [6] 0.195% | RAM network inhibition [7] 1.1%

Cc1oc(-c2ccccc2F)nc1CS(=O)CC(=O)NCc1cccs1 (stereo unspecified)
inactive: growth inhibition [1] -2.83% | growth inhibition [2] 26% | viability increase [3] -2.27% | viability [4] 99.7% | viability [5] 93.4% | inhibition [6] 1.64% | RAM network inhibition [7] 8.65%

OCCn1c(SCCOc2ccccc2F)nc2ccccc21
inactive: growth inhibition [1] -4.44% | growth inhibition [2] -1.06% | viability increase [3] -3.24% | viability [4] 91.5% | viability [5] 88.4% | inhibition [6] 2.67% | RAM network inhibition [7] 2.71%

CCOC(=O)Cn1c(=O)oc2cc(S(=O)(=O)Nc3c(C)cc(C)cc3C)ccc21
inactive: growth inhibition [1] -11.4% | growth inhibition [2] -14.1% | viability increase [3] -2.56% | viability [4] 94.5% | viability [5] 95.3% | inhibition [6] 0.86% | RAM network inhibition [7] 4.9%

CN(C)c1nc(-c2ccccc2)c2cnn(Cc3ccccc3)c2n1
inactive: growth inhibition [1] -12.5% | growth inhibition [2] -3.25% | viability increase [3] -4.48% | viability [4] 83.8% | viability [5] 75.9% | inhibition [6] 1.59% | RAM network inhibition [7] 6.82%

O=S(=O)(NCc1csc(-c2ccccc2)n1)c1ccc(Cl)s1
inactive: growth inhibition [1] -17.6% | growth inhibition [2] -16.7% | viability increase [3] -0.6% | viability [4] 96.9% | viability [5] 102% | inhibition [6] 0.21% | RAM network inhibition [7] 5.99%

O=C(NCS(=O)(=O)c1ccccc1)c1ccccc1
inactive: growth inhibition [1] -15.4% | growth inhibition [2] -4.22% | viability increase [3] -0.04% | viability [4] 101% | viability [5] 101% | inhibition [6] 0.675% | RAM network inhibition [7] 1.79%

C=C(C)Cc1c(C)nc(-c2ccccc2)[nH]c1=O
inactive: growth inhibition [1] -14% | growth inhibition [2] -14.1% | viability increase [3] 0.87% | viability [4] 99.7% | viability [5] 98.5% | inhibition [6] 1.76% | RAM network inhibition [7] 1.46%

COc1ccc2c(c1)CCc1c(C(=O)NCc3ccc(F)cc3)noc1-2
inactive: growth inhibition [1] -8.49% | growth inhibition [2] -0.25% | viability increase [3] 1.03% | viability [4] 100% | viability [5] 103% | inhibition [6] 1.86% | RAM network inhibition [7] 4.87%

O=C(CSc1ncn[nH]1)Nc1nnc(-c2ccccc2)s1
inactive: growth inhibition [1] 6.24% | growth inhibition [2] 11.1% | viability increase [3] 4.9% | viability [4] 94.3% | viability [5] 93.7% | inhibition [6] -0.75% | RAM network inhibition [7] 0.61%

Cc1cccc(-n2c(O)c(C=Nc3ccc4c(c3)OCO4)c3ccccc3c2=O)n1
inactive: growth inhibition [1] 1.54% | growth inhibition [2] -8.37% | viability increase [3] -0.5% | viability [4] 89.3% | viability [5] 80.2% | inhibition [6] 0.93% | RAM network inhibition [7] 2.46%

COc1ccc(C(=O)NCC(c2cccnc2)N2CCN(c3ccc(F)cc3)CC2)cc1OC (stereo unspecified)
inactive: growth inhibition [1] -12.2% | growth inhibition [2] -0.995% | viability increase [3] -3.89% | viability [4] 88.9% | viability [5] 80.8% | inhibition [6] 1.82% | RAM network inhibition [7] 4.32%

O=C(Cn1cc2c(n1)CCCC2)N1CCCC1
inactive: growth inhibition [1] -1.5% | growth inhibition [2] 1.53% | viability increase [3] 0.07% | viability [4] 95.5% | viability [5] 96.6% | inhibition [6] 1.14% | RAM network inhibition [7] 4.6%

COc1cccc(CNC(=O)Cn2cc3c(n2)CCCCC3)c1
inactive: growth inhibition [1] -12.5% | growth inhibition [2] -19.7% | viability increase [3] -1.29% | viability [4] 92.3% | viability [5] 85.9% | inhibition [6] 1.56% | RAM network inhibition [7] 1.81%

Cc1nc2ccc(S(=O)(=O)NC(C(=O)NCc3ccco3)C(C)C)cc2s1 (stereo unspecified)
inactive: growth inhibition [1] -6.93% | growth inhibition [2] -0.665% | viability increase [3] -2.43% | viability [4] 101% | viability [5] 101% | inhibition [6] 0.895% | RAM network inhibition [7] -0.06%

Cc1cccc(CCNC(=O)c2nnc(Cc3ccc(Cl)cc3)o2)c1
inactive: growth inhibition [1] -3.04% | growth inhibition [2] 1.66% | viability increase [3] 0.18% | viability [4] 102% | viability [5] 95.5% | inhibition [6] 1.27% | RAM network inhibition [7] 6.94%

Cc1onc(-c2ccccc2)c1C(=O)Nc1sc2c(c1C#N)CCC2
inactive: growth inhibition [1] 3.88% | growth inhibition [2] 4.25% | viability increase [3] -4.93% | viability [4] 59.7% | viability [5] 54.3% | inhibition [6] 1.58% | RAM network inhibition [7] 0.09%

Cc1nc(N2CCN(C)CC2)c2sc(=S)n(-c3ccccc3)c2n1
inactive: growth inhibition [1] -1.92% | growth inhibition [2] -1.67% | viability increase [3] -4.61% | viability [4] 93.4% | viability [5] 86.1% | inhibition [6] 1.31% | RAM network inhibition [7] 3.03%

CCOC(=O)N1CCC(Nc2c(N3CCN(c4cc(Cl)ccc4C)CC3)c(=O)c2=O)CC1
inactive: growth inhibition [1] 3.09% | growth inhibition [2] 4.44% | viability increase [3] -2.34% | viability [4] 71.9% | viability [5] 72.3% | inhibition [6] 2.42% | RAM network inhibition [7] 2.95%

C=CCSc1nnc(Cn2c(=O)sc3ccccc32)n1C
inactive: growth inhibition [1] -5.41% | growth inhibition [2] -8.71% | viability increase [3] -0.84% | viability [4] 108% | viability [5] 104% | inhibition [6] -0.685% | RAM network inhibition [7] 0.31%

O=C(NCCC1=CCCCC1)C1CCCN(S(=O)(=O)c2cccnc2)C1 (stereo unspecified)
inactive: growth inhibition [1] -1.48% | growth inhibition [2] 3.42% | viability increase [3] 0.1% | viability [4] 95.8% | viability [5] 101% | inhibition [6] 1.75% | RAM network inhibition [7] 1.4%

Cc1ccc2c(c1)C1(C(=O)N2C)N2CC3(C)CN1CC(C)(C2)C3=O (stereo unspecified)
inactive: growth inhibition [1] 6.63% | growth inhibition [2] 0.76% | viability increase [3] -2.2% | viability [4] 99.1% | viability [5] 99% | inhibition [6] 1.27% | RAM network inhibition [7] 0.11%

CCn1nc(C(=O)OCC(=O)c2ccc3c(c2)OCCO3)c2ccccc2c1=O
inactive: growth inhibition [1] -8.66% | growth inhibition [2] -8.03% | viability increase [3] -3.31% | viability [4] 89.9% | viability [5] 90.3% | inhibition [6] 1.78% | RAM network inhibition [7] 3.16%

COc1ccccc1-n1c(CNC(=O)c2ccco2)nnc1SCC(=O)Nc1nccs1
inactive: growth inhibition [1] -0.655% | growth inhibition [2] -2.6% | viability increase [3] -5.08% | viability [4] 77.4% | viability [5] 66.2% | inhibition [6] 1.09% | RAM network inhibition [7] 1.25%

NC(=O)c1cc(S(=O)(=O)Nc2cccc(F)c2)co1
inactive: growth inhibition [1] -17.4% | growth inhibition [2] -9.41% | viability increase [3] -0.8% | viability [4] 103% | viability [5] 103% | inhibition [6] 1.69% | RAM network inhibition [7] 2.85%

O=C(O)CCCC(=O)N1CCN(c2nc(-c3ccccc3)c3ccccc3n2)CC1
inactive: growth inhibition [1] -9.64% | growth inhibition [2] -6.36% | viability increase [3] -1.22% | viability [4] 102% | viability [5] 93% | inhibition [6] 0.83% | RAM network inhibition [7] 4.79%

CCC(C)(C(=O)NC1CCCCC1)N(Cc1ccco1)C(=O)CNC(=O)c1ccccc1 (stereo unspecified)
inactive: growth inhibition [1] -14.3% | growth inhibition [2] -12.2% | viability increase [3] -3.39% | viability [4] 83.5% | viability [5] 90.1% | inhibition [6] 0.145% | RAM network inhibition [7] 6.49%

Cc1nc2sc(C(c3ccco3)N3CCC(C)CC3)c(O)n2n1 (stereo unspecified)
inactive: growth inhibition [1] -6.81% | growth inhibition [2] 1.09% | viability increase [3] -1.29% | viability [4] 102% | viability [5] 103% | inhibition [6] 0.77% | RAM network inhibition [7] 2.81%

COc1ccc(C(=O)Nc2cccc(C(C)=O)c2)cc1S(=O)(=O)N1CCOCC1
inactive: growth inhibition [1] -23.9% | growth inhibition [2] -18.5% | viability increase [3] -1.76% | viability [4] 92% | viability [5] 96% | inhibition [6] 2.08% | RAM network inhibition [7] 2.08%

Fc1ccccc1COc1ccc(/C=N/n2cnnc2)cc1
inactive: growth inhibition [1] 3.41% | growth inhibition [2] 23.7% | viability increase [3] -1.78% | viability [4] 102% | viability [5] 95.4% | inhibition [6] 2.11% | RAM network inhibition [7] 2.09%

CC(C)COC(=O)c1ccc(NC(=O)C2C3CCC(C3)C2C(=O)O)cc1 (stereo unspecified)
inactive: growth inhibition [1] -7.04% | growth inhibition [2] -5.98% | viability increase [3] 0.09% | viability [4] 87.4% | viability [5] 90% | inhibition [6] 0.68% | RAM network inhibition [7] 0.37%
